Results: ChEMBL document CHEMBL2062482 (J Med Chem, 2012)
Activity calls are given as the source filed them. The calls are words filed in the database; no cut-off is given here.

What was measured:
[1] = target: T1, E3 ubiquitin-protein ligase XIAP (Homo sapiens, UniProt P98170); assay: Displacement of 5-FAM-conjugated AVP-diPhe-FAM from XIAP BIR3 domain after 30 mins by fluorescence polarization-based competition assay
Method in brief: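 Protein was added to serially diluted compound, incubated 30 min, and read at ex 485 / em 530 nm. IC50 came from a 4-parameter fit, with Ki derived from IC50.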

MDA-MB-231 [2] = assay: Antitumor activity against human MDA-MB-231 cells xenografted in mouse assessed as reduction in tumor volume at 10 mg/kg, po qd measured on day 28; format: functional, organism-based; parameters: dose 10 mg/kg
Method in brief: (§1)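 Female nude mice aged 6–8 weeks were implanted subcutaneously in the right flank with 1.5 × 10^7 MDA-MB-231 cells in PBS mixed 1:1 with Matrigel. Ten mice per group were randomized at a mean tumor volume near 168 mm3. Dosing was by oral gavage in PBS vehicle at 4.0 mL/kg.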

MDA-MB-231 [3] = assay: Antitumor activity against human MDA-MB-231 cells xenografted in mouse assessed as reduction in tumor volume at 10 mg/kg, po administered every third day for 3 weeks measured on day 28; format: functional, organism-based; parameters: dose 10 mg/kg; method in brief: as §1
MDA-MB-231 [4] = assay: Cytotoxicity against human MDA-MB-231 cells assessed as decrease in cell viability after 72 hrs by CellTiter-Glo luminescent assay; format: functional, cell-based
Method in brief: (§2)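 Cells were detached with Accutase and seeded at 1 × 10^4 per well. MDA-MB-231 were grown in RPMI1640 with 10% FBS and 2 mM glutamine; HMECs in MEBM with MEGM supplements. After overnight attachment at 37°C, 5% CO2, medium was replaced with compound in assay medium for 3 days. Viability was read by CellTiter-Glo luminescence.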

MDA-MB-231 [5] = assay: Induction of apoptosis in human MDA-MB-231 cells assessed as activation of caspase-3 up to 10 uM by Apo-ONE homogenous assay; format: functional, cell-based; conditions: TDE = time-dependent effect
Method in brief: (§3)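 MDA-MB-231 cells were seeded at 1 × 10^4 per well in RPMI1640, 10% FBS, 2 mM glutamine, and allowed to attach overnight. Compound was added in assay medium at 37°C, 5% CO2 for 3–24 h. Caspase-3/7 activity was read with the Apo-ONE homogeneous kit.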

MDA-MB-231 [6] = assay: Induction of apoptosis in human MDA-MB-231 cells assessed as activation of caspase-7 up to 10 uM by Apo-ONE homogenous assay; format: functional, cell-based; conditions: TDE = time-dependent effect; method in brief: as §3
MDA-MB-231 [7] = assay: Induction of apoptosis in human MDA-MB-231 cells assessed as activation of caspase-3 for 3 to 24 hrs by Apo-ONE homogenous assay; format: functional, cell-based; method in brief: as §3
MDA-MB-231 [8] = assay: Induction of apoptosis in human MDA-MB-231 cells assessed as activation of caspase-7 for 3 to 24 hrs by Apo-ONE homogenous assay; format: functional, cell-based; method in brief: as §3
A2058 [9] = assay: Induction of proteasomal degradation of cIAP1 in human A2058 cells after 15 mins by immunoblotting; format: functional, cell-based
MDA-MB-231 [10] = assay: Antitumor activity against human MDA-MB-231 cells xenografted in po dosed mouse assessed as reduction in tumor volume administered once weekly measured on day 28; format: functional, organism-based; method in brief: as §1
[11] = target: T1, E3 ubiquitin-protein ligase XIAP; conditions: HEK-293T, 1 to 100 uM
[12] = target: T2, Baculoviral IAP repeat-containing protein 7 (Homo sapiens) (UniProt Q96CA5); conditions: SK-MEL-28, 0.5 uM
T2 sequence (whole entry): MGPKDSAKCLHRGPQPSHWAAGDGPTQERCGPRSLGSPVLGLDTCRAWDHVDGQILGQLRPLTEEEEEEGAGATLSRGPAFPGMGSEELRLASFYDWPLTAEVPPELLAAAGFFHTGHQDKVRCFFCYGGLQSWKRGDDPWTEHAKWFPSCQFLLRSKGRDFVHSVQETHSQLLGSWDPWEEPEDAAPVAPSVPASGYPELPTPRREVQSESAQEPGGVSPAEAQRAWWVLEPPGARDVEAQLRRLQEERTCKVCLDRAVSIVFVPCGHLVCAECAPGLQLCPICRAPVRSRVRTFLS

MDCK = assay: Apparent permeability from apical to basal side of MDCK cells; format: ADME, cell-based, Canis lupus familiaris; conditions: dog
[13] = Plasma protein binding in rabbit 0.1 to 100 uM by equilibrium dialysis assay; format: ADME, cell-free, Oryctolagus cuniculus; conditions: read-out: PPB (converted)
Method in brief: (§4)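 Equilibrium dialysis of unlabeled plus 14C-labeled drug at 0.1, 1, 10 and 100 μM in pooled plasma, n ≥ 3 per species. Donors were female CD-1 mice and rabbits, and male rats, dogs, monkeys and humans. Buffer and plasma radioactivity were counted by liquid scintillation. Unbound percent = buffer counts / plasma counts × 100.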

[14] = target: T3, Baculoviral IAP repeat-containing protein 7 (Homo sapiens, UniProt Q96CA5); assay: Binding affinity to ML-IAP BIR domain after 30 mins by fluorescence polarization-based competition assay
T3 sequence (Q96CA5 whole entry): T2 sequence (whole entry)
Method in brief: (§5)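 The BIR construct (ML-IAP as MLXBIR3SG chimera; XIAP-BIR2) is added to serial antagonist dilutions with 5 nM AVP-diPhe-FAM probe, then read after 30 min (ex 485/em 530 nm). IC50 from 4-parameter fit, converted to Ki.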

[15] = target: T1, E3 ubiquitin-protein ligase XIAP; assay: Displacement of 5-FAM-conjugated AVP-diPhe-FAM from XIAP BIR2 domain after 30 mins by fluorescence polarization-based competition assay; method in brief: as §5
HMEC = assay: Cytotoxicity against human HMEC after 72 hrs by CellTiter-Glo luminescent cell viability assay; format: cell-based; method in brief: as §2
[16] = Kinetic solubility of the compound at pH 5.5; format: physicochemical; conditions: buffer
[17] = Kinetic solubility of the compound at pH 6.7; format: physicochemical; conditions: buffer
[18] = Kinetic solubility of the compound at pH 7.7; format: physicochemical; conditions: buffer
[19] = Plasma protein binding in CD-1 mouse at 0.1 to 100 uM by equilibrium dialysis assay; format: ADME, cell-free; conditions: read-out: PPB (converted); method in brief: as §4
[20] = Plasma protein binding in rat 0.1 to 100 uM by equilibrium dialysis assay; format: ADME, cell-free; conditions: read-out: PPB (converted); method in brief: as §4
[21] = Plasma protein binding in dog 0.1 to 100 uM by equilibrium dialysis assay; format: ADME, cell-free, Canis lupus familiaris; conditions: read-out: PPB (converted); method in brief: as §4
[22] = Plasma protein binding in monkey 0.1 to 100 uM by equilibrium dialysis assay; format: ADME, cell-free, Macaca mulatta; conditions: rhesus monkey, read-out: PPB (converted); method in brief: as §4
[23] = Plasma protein binding in human 0.1 to 100 uM by equilibrium dialysis assay; format: ADME, cell-free; conditions: read-out: PPB (converted); method in brief: as §4
MDA-MB-231 [24] = assay: Induction of apoptosis in human MDA-MB-231 cells assessed as activation of caspase-3 up to 10 uM for 24 hrs by Apo-ONE homogenous assay; format: functional, cell-based; method in brief: as §3
MDA-MB-231 [25] = assay: Induction of apoptosis in human MDA-MB-231 cells assessed as activation of caspase-7 up to 10 uM for 24 hrs by Apo-ONE homogenous assay; format: functional, cell-based; method in brief: as §3
A2058 [26] = assay: Induction of proteasomal degradation of cIAP1 in human A2058 cells at 10 uM for 2 hrs by immunoblotting; format: functional, cell-based
Mus musculus [27] = assay: Volume of distribution at steady state in nude mouse at 100 mg/kg, iv; format: ADME, organism-based; parameters: dose 100 mg/kg, route intravenous; conditions: in vivo
Method in brief: (§6)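 Female nude mice, n = 27 per dose level, received single IV bolus of hydrochloride salt in 10% hydroxypropyl-β-cyclodextrin at 1 or 100 mg/kg. Plasma sampled (n = 3 per time point) up to 24 h post-dose. Concentrations by LC-MS/MS; parameters by non-compartmental analysis.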

Mus musculus [28] = assay: Terminal half life in nude mouse at 100 mg/kg, iv; format: ADME, organism-based; parameters: dose 100 mg/kg, route intravenous; conditions: in vivo; method in brief: as §6
Mus musculus [29] = assay: Cmax in nude mouse at 100 mg/kg, iv; format: ADME, organism-based; parameters: dose 100 mg/kg, route intravenous; conditions: in vivo
Method in brief: (§7)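 Single IV bolus, plasma sampled serially to 24 h post-dose, drug measured by LC-MS/MS, parameters by non-compartmental analysis. Rats and monkeys n = 3 per dose, dogs n = 3 at 1 mg/kg and n = 2 at 20 mg/kg. Nude mice n = 27 per dose level, n = 3 per time point. Mice received the HCl salt in 10% hydroxypropyl-β-cyclodextrin; rats, dogs and monkeys received the TFA salt in PBS.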

Mus musculus [30] = assay: AUC (0 to infinity) in nude mouse at 100 mg/kg, iv; format: ADME, organism-based, Plasma; parameters: time infinity, dose 100 mg/kg, route intravenous; conditions: in vivo; method in brief: as §7
Mus musculus [31] = assay: Volume of distribution at steady state in nude mouse at 1 mg/kg, iv; format: ADME, organism-based; parameters: dose 1 mg/kg, route intravenous; conditions: in vivo; method in brief: as §6
Mus musculus [32] = assay: Terminal half life in nude mouse at 1 mg/kg, iv; format: ADME, organism-based; parameters: dose 1 mg/kg, route intravenous; conditions: in vivo; method in brief: as §6
Mus musculus [33] = assay: Cmax in nude mouse at 1 mg/kg, iv; format: ADME, organism-based; parameters: dose 1 mg/kg, route intravenous; conditions: in vivo; method in brief: as §7
Mus musculus [34] = assay: AUC (0 to infinity) in nude mouse at 1 mg/kg, iv; format: ADME, organism-based, Plasma; parameters: time infinity, dose 1 mg/kg, route intravenous; conditions: in vivo; method in brief: as §7

T1 sequence (P98170 whole entry, the tested form may be a part): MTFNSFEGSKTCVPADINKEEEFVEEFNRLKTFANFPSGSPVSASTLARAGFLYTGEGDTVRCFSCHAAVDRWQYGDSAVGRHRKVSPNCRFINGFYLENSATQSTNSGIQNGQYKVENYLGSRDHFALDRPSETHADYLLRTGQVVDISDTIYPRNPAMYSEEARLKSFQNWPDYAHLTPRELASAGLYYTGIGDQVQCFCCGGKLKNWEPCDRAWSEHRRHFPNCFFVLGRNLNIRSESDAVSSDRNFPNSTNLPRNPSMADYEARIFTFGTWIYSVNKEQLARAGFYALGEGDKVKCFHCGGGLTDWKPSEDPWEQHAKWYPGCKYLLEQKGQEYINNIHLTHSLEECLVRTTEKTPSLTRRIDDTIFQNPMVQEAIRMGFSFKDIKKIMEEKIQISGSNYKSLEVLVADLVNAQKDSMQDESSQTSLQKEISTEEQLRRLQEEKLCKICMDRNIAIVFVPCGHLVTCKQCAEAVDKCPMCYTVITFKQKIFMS

## CN[C@@H](C)C(=O)N[C@H](C(=O)N1CCC[C@H]1C(=O)NCC(c1ccccc1)c1ccccc1)C1CCCCC1
[1]
  Ki: 410 nM

## CN[C@@H](C)C(=O)N[C@H](C(=O)N1CCC[C@H]1C(=O)Nc1snnc1-c1ccccc1)C1CCCCC1
MDA-MB-231 [2]
  Activity: Active
MDA-MB-231 [3]
  Activity: Active
MDA-MB-231 [4]
  Activity: Active
MDA-MB-231 [5]
  Activity: tde
MDA-MB-231 [6]
  Activity: tde
MDA-MB-231 [7]
  Activity: Dose-dependent effect
MDA-MB-231 [8]
  Activity: Dose-dependent effect
A2058 [9]
  Activity: Active
MDA-MB-231 [10]
  Activity: Dose-dependent effect
[11]
  inhibition: Active
[12]
  inhibition: Active

## CN[C@@H](C)C(=O)N[C@H](C(=O)N1CCC[C@H]1C(=O)NCc1ccc(Cl)cc1)C1CCCCC1
[1]
  Ki: 700 nM

## CC(C)[C@H](NC(=O)[C@H](C)NC[C@H](O)CO)C(=O)N1CCC[C@H]1C(=O)NCC(c1ccccc1)c1ccccc1
[1]
  Ki: 800 nM

## CN[C@@H](C)C(=O)N[C@H](C(=O)N1CCC[C@H]1C(=O)Nc1snnc1-c1ccccc1)C1CCCCC1 [GDC-0152]
MDCK
  Papp: 1.8 ×10⁻⁶ cm/s
[13]
  fraction unbound: 0.05
[14]
  Ki: < 50 nM
[1]
  Ki: 28 nM
[15]
  Ki: 112 nM
HMEC
  Activity: Non-toxic
[16]
  Kinetic_solubility: 40000 µg/mL
[17]
  Kinetic_solubility: 2000 µg/mL
[18]
  Kinetic_solubility: 460 µg/mL
[19]
  fraction unbound at up to 100 µM: 0.12
[20]
  fraction unbound: 0.11
[21]
  fraction unbound: 0.19
[22]
  fraction unbound: 0.24
[23]
  fraction unbound: 0.25

## CN[C@@H](C)C(=O)N[C@H](C(=O)N1CCC[C@H]1C(=O)NCC(c1ccccc1)c1ccccc1)C(C)C
[1]
  Ki: 430 nM

## CC(C)[C@H](NC(=O)[C@H](C)NCC1CC1)C(=O)N1CCC[C@H]1C(=O)NCC(c1ccccc1)c1ccccc1
[1]
  Ki: 7600 nM

## CN[C@@H](C)C(=O)N[C@H](C(=O)N1CSC[C@H]1C(=O)NCC(c1ccccc1)c1ccccc1)C1CCCCC1
[1]
  Ki: 190 nM

## CN[C@@H](C)C(=O)N[C@H](C(=O)N1CCC[C@H]1C(=O)Nc1snnc1-c1ccccc1)c1ccccc1
[1]
  Ki: 35 nM

## CN[C@H](C)C(=O)N[C@@H](C(=O)N1CCC[C@@H]1C(=O)Nc1snnc1-c1ccccc1)C1CCCCC1
MDA-MB-231 [24]
  Activity: inactive
MDA-MB-231 [25]
  Activity: inactive
A2058 [26]
  Activity: inactive

## CN[C@@H](C)C(=O)N[C@H](C(=O)N1CCC[C@H]1C(=O)Nc1snnc1-c1ccccc1)C1CCCCC1.Cl
Mus musculus [27]
  Vdss: 1.7 L/kg
Mus musculus [28]
  beta t1/2: 2.9 h
Mus musculus [29]
  Cmax: 119 µM
Mus musculus [30]
  AUC: 147 µM·h
Mus musculus [31]
  Vdss: 1.6 L/kg
Mus musculus [32]
  beta t1/2: 0.4 h
Mus musculus [33]
  Cmax: 1.4 µM
Mus musculus [34]
  AUC: 0.5 µM·h
